Measurements: ChEMBL document CHEMBL4024779, “Novel Terminal Bipheny-Based Diapophytoene Desaturases (CrtN) Inhibitors as Anti-MRSA/VISR/LRSA Agents with Reduced hERG Activity” (J Med Chem, 2018)
Activity calls are given as the source filed them. The calls are words filed in the database; no cut-off is given here.

Legend:
[1] = (§1) Half life in human liver microsomes at 2 uM after 60 mins in presence of NADPH by LC-MS/MS method; type: ADME, microsome; settings: liver microsomes
[2] = molecular target: Voltage-gated inwardly rectifying potassium channel KCNH2 (Homo sapiens, UniProt Q12809); assay: Inhibition of human ERG expressed in CHO cells at -80 mV holding potential after 3 mins by QPatch test; type: cell-based
Chain of Voltage-gated inwardly rectifying potassium channel KCNH2 (Q12809 whole entry): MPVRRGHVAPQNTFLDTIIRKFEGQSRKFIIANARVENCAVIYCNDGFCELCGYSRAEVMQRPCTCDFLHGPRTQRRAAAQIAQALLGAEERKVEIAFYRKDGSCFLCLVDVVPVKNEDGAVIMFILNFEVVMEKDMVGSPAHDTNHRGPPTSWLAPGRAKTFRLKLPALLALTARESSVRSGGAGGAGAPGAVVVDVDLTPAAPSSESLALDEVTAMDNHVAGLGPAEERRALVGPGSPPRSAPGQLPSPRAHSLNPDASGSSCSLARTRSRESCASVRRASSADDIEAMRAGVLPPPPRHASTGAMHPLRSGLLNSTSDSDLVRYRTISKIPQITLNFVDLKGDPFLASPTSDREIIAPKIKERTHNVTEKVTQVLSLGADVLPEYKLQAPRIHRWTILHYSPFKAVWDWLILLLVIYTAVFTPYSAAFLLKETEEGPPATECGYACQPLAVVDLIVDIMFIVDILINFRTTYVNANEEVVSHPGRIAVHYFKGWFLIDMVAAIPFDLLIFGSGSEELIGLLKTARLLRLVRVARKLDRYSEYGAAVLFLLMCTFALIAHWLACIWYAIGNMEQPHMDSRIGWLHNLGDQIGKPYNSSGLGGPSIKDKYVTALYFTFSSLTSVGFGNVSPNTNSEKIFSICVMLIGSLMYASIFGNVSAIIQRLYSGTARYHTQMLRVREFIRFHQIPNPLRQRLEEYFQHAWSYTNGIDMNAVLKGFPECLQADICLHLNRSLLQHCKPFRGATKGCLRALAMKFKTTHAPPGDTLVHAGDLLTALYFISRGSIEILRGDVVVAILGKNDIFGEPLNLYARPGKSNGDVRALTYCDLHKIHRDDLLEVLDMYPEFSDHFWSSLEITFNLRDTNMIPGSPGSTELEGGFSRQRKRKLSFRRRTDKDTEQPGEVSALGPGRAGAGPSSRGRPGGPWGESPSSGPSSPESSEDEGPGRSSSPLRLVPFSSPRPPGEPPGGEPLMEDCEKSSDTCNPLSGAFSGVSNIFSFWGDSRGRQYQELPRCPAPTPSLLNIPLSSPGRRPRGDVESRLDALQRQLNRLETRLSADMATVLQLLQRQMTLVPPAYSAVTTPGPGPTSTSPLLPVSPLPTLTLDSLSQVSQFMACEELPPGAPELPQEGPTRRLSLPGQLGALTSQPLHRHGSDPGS

[3] = Inhibition of CrtN in methicillin-resistant Staphylococcus aureus NF65Y assessed as reduction in staphyloxanthin levels after 48 hrs by spectrophotometric method-based pigment inhibition assay
[4] = Inhibition of CrtN in methicillin-resistant Staphylococcus aureus XN108 assessed as reduction in staphyloxanthin levels after 48 hrs by spectrophotometric method-based pigment inhibition assay
[5] = Inhibition of CrtN in methicillin-resistant Staphylococcus aureus HS663 assessed as reduction in staphyloxanthin levels after 48 hrs by spectrophotometric method-based pigment inhibition assay
Staphylococcus aureus [6] = assay: In vivo anti-virulence activity against methicillin-resistant Staphylococcus aureus XN108 infected in BALB/c mouse model assessed as reduction in bacterial load in heart at 0.1 mg bid for 3.5 days administered intraperitoneally 6 hrs post infection by serial dilution method relative to linezolid; type: functional, organism-based
Summary of the method: (§2)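 Mice infected retro-orbitally with S. aureus NF65Y (3.5 × 10^8 CFU) or XN108 (2.1 × 10^8 CFU). Test compound given i.p. b.i.d. starting 6 h post-infection. […] Log10 CFU per kidney and heart counted. Two-tailed Mann−Whitney test.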

[7] = Cmax in mouse at 2 mg/kg, iv administered as single dose by LC-MS/MS analysis; type: ADME, organism-based; design: dose 2 mg/kg, route intravenous; settings: in vivo
[8] = AUC (0 to infinity) in mouse at 10 mg/kg, po administered as single dose by LC-MS/MS analysis; type: ADME, organism-based; design: dose 10 mg/kg, time infinity, route oral; settings: in vivo
[9] = Cmax in Sprague-Dawley rat at 10 mg/kg, ip administered as single dose by LC-MS/MS analysis; type: ADME, organism-based; design: dose 10 mg/kg, route intraperitoneal; settings: in vivo
Staphylococcus aureus [10] = assay: In vivo anti-virulence activity against methicillin-resistant Staphylococcus aureus Mu50 infected in BALB/c mouse model assessed as reduction in bacterial load in kidneys at 0.05 mg bid for 3.5 days administered intraperitoneally 6 hrs post infection by serial dilution method; type: functional; design: scale not given: the % may be the effect or the level left
Rattus norvegicus [11] = assay: Toxicity in Sprague-Dawley rat at 60 to 1000 mg/kg, po administered as single dose assessed as abnormal behavior measured during 2 weeks post administration; type: organism-based; settings: in vivo, 336 h
Summary of the method: (§3)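 Rats, 30 in total, randomised into three groups. Each received a single oral dose of 60, 250 or 1000 mg/kg on day 1. Poisoning symptoms, mortality, behaviour, water and food consumption and body weight monitored immediately and over 2 weeks.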

Pseudomonas aeruginosa = assay: Antibacterial activity against Pseudomonas aeruginosa after 24 hrs by broth dilution method; type: functional
Rattus norvegicus [12] = assay: Toxicity in Sprague-Dawley rat at 60 to 1000 mg/kg, po administered as single dose assessed as changes in water consumption measured during 2 weeks post administration; type: organism-based; settings: in vivo, 336 h; summary of the method: as §3
Staphylococcus aureus [13] = assay: In vivo anti-virulence activity against Staphylococcus aureus Newman in mouse lethal infection model assessed as host survival rate at 0.1 mg bid for 3.5 days administered intraperitoneally 6 hrs post infection and measured on day 4; type: functional
Summary of the method: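 In a lethal sepsis model, mice (n=15) were challenged with 2 × 10^8 CFU S. aureus Newman. Animal survival was recorded daily through day 8.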

Staphylococcus aureus [14] = assay: In vivo anti-virulence activity against methicillin-resistant Staphylococcus aureus XN108 infected in BALB/c mouse model assessed as reduction in bacterial load in kidney at 0.1 mg bid for 3.5 days administered intraperitoneally 6 hrs post infection by serial dilution method relative to vancomycin; type: functional, organism-based; summary of the method: as §2
Liver = assay: as §1; type: ADME, microsome; settings: microsomes, 1 h, 2 µM
Enterococcus faecium = assay: Antibacterial activity against Enterococcus faecium after 24 hrs by broth dilution method; type: functional
[15] = AUC (0 to infinity) in Sprague-Dawley rat at 10 mg/kg, ip administered as single dose by LC-MS/MS analysis; type: ADME, organism-based; design: dose 10 mg/kg, time infinity, route intraperitoneal; settings: in vivo
[16] = Inhibition of CrtN in methicillin-resistant Staphylococcus aureus NRS70 assessed as reduction in staphyloxanthin levels after 48 hrs by spectrophotometric method-based pigment inhibition assay
Staphylococcus aureus [17] = assay: Antibacterial activity against Staphylococcus aureus Newman after 24 hrs by broth dilution method; type: functional; settings: Staphylococcus aureus, Newman, 24 h; read-out: MIC
Staphylococcus aureus [18] = assay: In vivo anti-virulence activity against methicillin-resistant Staphylococcus aureus NF65Y infected in BALB/c mouse model assessed as reduction in bacterial load in heart at 0.1 mg bid for 3.5 days administered intraperitoneally 6 hrs post infection by serial dilution method relative to linezolid; type: functional, organism-based; summary of the method: as §2
Staphylococcus aureus [19] = assay: In vivo anti-virulence activity against methicillin-resistant Staphylococcus aureus XN108 infected in BALB/c mouse model assessed as reduction in bacterial load in kidney at 0.1 mg bid for 3.5 days administered intraperitoneally 6 hrs post infection by serial dilution method relative to linezolid; type: functional, organism-based; summary of the method: as §2
Staphylococcus aureus [20] = assay: In vivo anti-virulence activity against methicillin-resistant Staphylococcus aureus LRSA56 infected in BALB/c mouse model assessed as reduction in bacterial load in heart at 0.1 mg bid for 3.5 days administered intraperitoneally 6 hrs post infection by serial dilution method relative to linezolid; type: functional; design: scale not given: the % may be the effect or the level left
Summary of the method: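 Mice were infected by retro-orbital injection with LRSA56 (5.0 × 10^7 CFU) or LRSA202 (7.0 × 10^7 CFU). Compound was given intraperitoneally 6 h after infection. […] Log10 CFU was counted in kidneys and hearts, with groups compared by two-tailed Mann-Whitney test.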

Rattus norvegicus [21] = assay: Toxicity in Sprague-Dawley rat at 60 to 1000 mg/kg, po administered as single dose assessed as poisoning symptoms measured immediately post administration; type: organism-based; settings: in vivo
Summary of the method: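 Acute toxicity study: 30 rats randomly split into three groups and given a single oral dose (60, 250 or 1000 mg/kg) on day 1. Animals were watched for poisoning symptoms and mortality immediately after dosing and over a 2-week post-treatment period. Behaviour, water/food consumption and body weight were also tracked.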

[22] = AUC (0 to infinity) in Sprague-Dawley rat at 10 mg/kg, po administered as single dose by LC-MS/MS analysis; type: ADME, organism-based; design: dose 10 mg/kg, route oral, time infinity; settings: in vivo
[23] = Half life in Sprague-Dawley rat at 10 mg/kg, po administered as single dose by LC-MS/MS analysis; type: ADME, organism-based; settings: in vivo
[24] = AUC (0 to 24 hrs) in Sprague-Dawley rat at 5 mg/kg, iv administered as single dose by LC-MS/MS analysis; type: ADME, organism-based; design: dose 5 mg/kg, time < 24 hr, route intravenous; settings: in vivo
[25] = Inhibition of CrtN in methicillin-resistant Staphylococcus aureus NRS100 assessed as reduction in staphyloxanthin levels after 48 hrs by spectrophotometric method-based pigment inhibition assay
[26] = AUC (0 to 24 hrs) in mouse at 2 mg/kg, iv administered as single dose by LC-MS/MS analysis; type: ADME, organism-based; design: dose 2 mg/kg, time < 24 hr, route intravenous; settings: in vivo
[27] = Inhibition of CrtN in methicillin-resistant Staphylococcus aureus LRSA202 assessed as reduction in staphyloxanthin levels after 48 hrs by spectrophotometric method-based pigment inhibition assay

**Q.** For `CN(C/C=C/c1ccc(-c2ccccc2)cc1)Cc1cccc2cc[nH]c12.Cl`, which half-life at 2 µM [1] is on record?
**A.** Its half-life at 2 µM is 1.56 h.

**Q.** And the IC50 [2]?
**A.** The IC50 was > 40000 nM.

**Q.** What does the source list for `CN(C/C=C/c1ccc(-c2ccccc2)cc1)Cc1coc2ccccc12.Cl`?
**A.** IC50 [3]: 1 nM; IC50 [4]: 0.2 nM; IC50 [5]: 0.02 nM; Activity (Staphylococcus aureus [6]): Active; Cmax [7]: 2.23 µg/mL; AUC(0-inf) [8]: 4.56 µg·h/mL; Cmax [9]: 130 µg/mL; Activity (Staphylococcus aureus [10]): >91.8%; Activity (Rattus norvegicus [11]): Non-Toxic; MIC (Pseudomonas aeruginosa): > 500 mg/L; Activity (Rattus norvegicus [12]): Non-Toxic; Survival (Staphylococcus aureus [13]): 80%; Activity (Staphylococcus aureus [14]): Active; t1/2 (Liver): 0.845 h; MIC (Enterococcus faecium): > 500 mg/L; AUC(0-inf) [15]: 1090 µg·h/mL; IC50 [16]: 1.7 nM; MIC (Staphylococcus aureus [17]): > 500 mg/L; Activity (Staphylococcus aureus [18]): Active; Activity (Staphylococcus aureus [19]): Active; Activity (Staphylococcus aureus [20]): >71.8%; Activity (Rattus norvegicus [21]): Non-Toxic; AUC(0-inf) [22]: 0.93 µg·h/mL; half-life [23]: 1.29 h; AUC(0-t) at 24 h [24]: 2.81 µg·h/mL; IC50 [25]: 1.2 nM; AUC(0-t) at 24 h [26]: 1.07 µg·h/mL; IC50 [27]: 1.6 nM
